Experimental data from ChEMBL document CHEMBL1156147, “Phosphoramidates of 2'-beta-D-arabinouridine (AraU) as phosphate prodrugs; design, synthesis, in vitro activity and metabolism” (Bioorg Med Chem, 2010).
Active and inactive are the calls of the source. The rule behind the calls is not given here.

Key:
[1] = system: L1210; experiment: Cytostatic activity mouse L1210 cells; type: functional, cell-based
[2] = system: Human immunodeficiency virus 1; experiment: Antiviral activity against HIV1 3B infected human CEM cells assessed as inhibition of syncytia formation after 4 days; type: functional, organism-based; conditions: CCRF-CEM
Outline: (§1)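 Human CEM cells (~3 × 10^5 cells/mL) were infected with ~100 CCID50/mL of HIV-1(IIIB) or HIV-2(ROD) and seeded with compound dilutions. Syncytia formation was examined microscopically after 4 days at 37 °C. EC50 is the concentration reducing virus-induced cytopathicity by 50%.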

[3] = system: Mammalian orthoreovirus 1; experiment: Antiviral activity against Reovirus 1 assessed as inhibition of virus-induced cytopathicity by cell based assay; type: functional, organism-based
Outline: (§2)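 Cytopathicity reduction in confluent HEL, Vero, HeLa, CFKC or MDCK monolayers. Cells were inoculated with 100 CCID50 of virus and allowed 1–2 h adsorption. Residual virus was then removed and cells were incubated with serially varied compound. CPE was scored once complete in untreated infected controls. EC50 is the concentration halving virus-induced cytopathicity.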

[4] = system: PC-3; experiment: Cytostatic activity against human PC3 cells after 96 hrs by MTT assay; type: functional, cell-based; conditions: PC-3, 96 h
Outline: (§3)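 Cells were seeded at 5 × 10^3 per well and allowed 24 h to adhere. Compound was added from DMSO stocks as decimal dilutions (final 0.1–100 μM) for 96 h at 37 °C, 5% CO2. MTT (final 0.5 mg/mL) was added for 4 h and formazan solubilised in 10% Triton X-100/PBS. Absorbance was read at 540 nm. IC50 is inhibition relative to control.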

[5] = system: HL-60; experiment: Cytostatic activity against human HL60 cells; type: functional, cell-based
Outline: (§4)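 Leukaemia cells were exposed to serial dilutions from 100 μM down to 0.02 μM for 72 h at 37 °C, 5% CO2. MTS was then added for a further 4 h. Absorbance was read at 490 nm and viability calculated relative to untreated controls. IC50 is the concentration at which 50% of cells are no longer viable.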

[6] = system: Human alphaherpesvirus 2; experiment: Antiviral activity against Herpes simplex virus2 G assessed as inhibition of virus-induced cytopathicity by cell based assay; type: functional, organism-based; conditions: strain G; outline: as §2
[7] = system: Vaccinia virus; experiment: Antiviral activity against Vaccinia virus lederle assessed as inhibition of virus-induced cytopathicity by cell based assay; type: functional, organism-based; conditions: Orthopoxvirus vaccinia
[8] = system: MCF7; experiment: Cytostatic activity against human MCF7 cells after 96 hrs by MTT assay; type: functional, cell-based; conditions: MCF7, 96 h; outline: as §3
[9] = system: Coxsackievirus B4; experiment: Antiviral activity against Coxsackievirus B4 assessed as inhibition of virus-induced cytopathicity by cell based assay; type: functional, organism-based; outline: as §2
[10] = system: Human alphaherpesvirus 1; experiment: Antiviral activity against HSV1 KOS assessed as inhibition of virus-induced cytopathicity by cell based assay; type: functional, organism-based; outline: as §2
[11] = system: NB-4; experiment: Cytostatic activity against human NB4 cells; type: functional, cell-based; outline: as §4
[12] = system: Human alphaherpesvirus 1; experiment: Antiviral activity against thymidine kinase deficient acyclovir resistant HSV1 KOS assessed as inhibition of virus-induced cytopathicity by cell based assay; type: functional, organism-based
[13] = system: KG-1; experiment: Cytostatic activity human KG1 cells; type: functional, cell-based; outline: as §4
[14] = system: Influenza A virus; experiment: Antiviral activity against influenza A virus H1N1 assessed as inhibition of virus-induced cytopathicity by cell based assay; type: functional, organism-based
[15] = system: CCRF-CEM; experiment: Cytostatic activity human CEM cells; type: functional, cell-based
[16] = system: Human respirovirus 3; experiment: Antiviral activity against Human parainfluenza virus 3 assessed as inhibition of virus-induced cytopathicity by cell based assay; type: functional, organism-based; outline: as §2
[17] = system: Punta Toro virus; experiment: Antiviral activity against Punta Toro virus assessed as inhibition of virus-induced cytopathicity by cell based assay; type: functional, organism-based; outline: as §2
[18] = system: LoVo; experiment: Cytostatic activity against human LoVo cells after 96 hrs by MTT assay; type: functional, cell-based; outline: as §3
[19] = system: Vesicular stomatitis virus; experiment: Antiviral activity against Vesicular stomatitis virus assessed as inhibition of virus-induced cytopathicity by cell based assay; type: functional, organism-based
[20] = system: U-937; experiment: Cytostatic activity human U937 cells; type: functional, cell-based; outline: as §4
[21] = system: Respiratory syncytial virus; experiment: Antiviral activity against Respiratory syncytial virus Long assessed as inhibition of virus-induced cytopathicity by cell based assay; type: functional, organism-based; outline: as §2
[22] = system: Human immunodeficiency virus 2; experiment: Antiviral activity against HIV2 infected human CEM cells assessed as inhibition of syncytia formation after 4 days; type: functional, organism-based; conditions: CCRF-CEM; outline: as §1
[23] = system: Influenza A virus; experiment: Antiviral activity against influenza A virus H3N2 assessed as inhibition of virus-induced cytopathicity by cell based assay; type: functional, organism-based
[24] = system: A549; experiment: Cytostatic activity against human A549 cells after 96 hrs by MTT assay; type: functional, cell-based; conditions: A549, 96 h; outline: as §3
[25] = system: Sindbis virus; experiment: Antiviral activity against Sindbis virus assessed as inhibition of virus-induced cytopathicity by cell based assay; type: functional, organism-based; outline: as §2
[26] = Metabolic stability assessed as half life in the presence of carboxypeptidase Y after 3 hrs at pH 7.6; type: ADME; conditions: Saccharomyces cerevisiae (yeast)

Compound	IC50 [1] [µM]	inhibition [2]	inhibition [3]	IC50 [5] [µM]	inhibition [6]	inhibition [7]	inhibition [9]	inhibition [10]	IC50 [11] [µM]	inhibition [12]	IC50 [13] [µM]	inhibition [14]	IC50 [15] [µM]	inhibition [16]	inhibition [17]	inhibition [19]	IC50 [20] [µM]	inhibition [21]	inhibition [22]	inhibition [23]	further results
CC(C)OC(=O)[C@H](C)NP(=O)(OC[C@H]1O[C@@H](n2ccc(=O)[nH]c2=O)[C@@H](O)[C@@H]1O)Oc1cccc2ccccc12 (some centres not stated)	250	inactive	inactive	84	inactive	inactive	inactive	inactive	77	inactive	67	inactive	181	inactive	inactive	inactive	> 100	inactive	inactive	inactive	IC50 [4]: > 100 µM; IC50 [8]: > 100 µM; IC50 [18]: > 100 µM; IC50 [24]: > 100 µM; inhibition [25]: inactive
C[C@@H](NP(=O)(OC[C@H]1O[C@@H](n2ccc(=O)[nH]c2=O)[C@@H](O)[C@@H]1O)Oc1ccccc1)C(=O)OCc1ccccc1 (some centres not stated)	470	inactive	inactive	92	inactive	inactive	inactive	inactive	88	inactive	90	inactive	313	inactive	inactive	inactive	> 100	inactive	inactive	inactive	IC50 [4]: > 100 µM; IC50 [8]: 50 µM; IC50 [18]: > 100 µM; IC50 [24]: > 100 µM; inhibition [25]: inactive
C[C@H](NP(=O)(OC[C@H]1O[C@@H](n2ccc(=O)[nH]c2=O)[C@@H](O)[C@@H]1O)Oc1ccccc1)C(=O)OCc1ccccc1 (some centres not stated)	184	inactive	inactive	> 100	inactive	inactive	inactive	inactive	38	inactive	63	inactive	188	inactive	inactive	inactive	92	inactive	inactive	inactive	IC50 [4]: > 100 µM; IC50 [8]: > 100 µM; half-life [26]: 15 min; IC50 [18]: > 100 µM; IC50 [24]: > 100 µM; inhibition [25]: inactive
COC(=O)[C@H](C)NP(=O)(OC[C@H]1O[C@@H](n2ccc(=O)[nH]c2=O)[C@@H](O)[C@@H]1O)Oc1ccccc1 (some centres not stated)	> 500	inactive	inactive	> 100	inactive	inactive	inactive	inactive	53	inactive	32	inactive	> 500	inactive	inactive	inactive	> 100	inactive	inactive	inactive	IC50 [4]: > 100 µM; IC50 [8]: > 100 µM; IC50 [18]: > 100 µM; IC50 [24]: > 100 µM; inhibition [25]: inactive
O=c1ccn([C@@H]2O[C@H](CO)[C@@H](O)[C@@H]2O)c(=O)[nH]1 [ARAURIDINE]	170	inactive	inactive	90	inactive	inactive	inactive	inactive	69	inactive	25	inactive	> 500	inactive	inactive	inactive	> 100	inactive	inactive	inactive	inhibition [25]: inactive
O=C(CNP(=O)(OC[C@H]1O[C@@H](n2ccc(=O)[nH]c2=O)[C@@H](O)[C@@H]1O)Oc1ccccc1)OCc1ccccc1 (some centres not stated)	256	inactive	inactive	> 100	inactive	inactive	inactive	inactive	52	inactive	39	inactive	196	inactive	inactive	inactive	> 100	inactive	inactive	inactive	IC50 [4]: > 100 µM; IC50 [8]: > 100 µM; IC50 [18]: > 100 µM; IC50 [24]: > 100 µM; inhibition [25]: inactive
